# Columns and labels:
# [1] = tested on: Streptococcus pneumoniae; experiment: Antibacterial activity against Streptococcus pneumoniae 08-2 after 18 to 24 hrs by NCCLS M100-S11 two fold serial dilution method; assay type: functional
# [2] = tested on: Enterococcus faecium; experiment: Antibacterial activity against Enterococcus faecium 08-2 after 18 to 24 hrs by NCCLS M100-S11 two fold serial dilution method; assay type: functional
# [3] = tested on: Enterococcus faecalis; experiment: Antibacterial activity against Enterococcus faecalis 08-10 after 18 to 24 hrs by NCCLS M100-S11 two fold serial dilution method; assay type: functional
# [4] = tested on: Escherichia coli; experiment: Antibacterial activity against Escherichia coli 08-21 after 18 to 24 hrs by NCCLS M100-S11 two fold serial dilution method; assay type: functional
# [5] = tested on: Staphylococcus epidermidis; experiment: Antibacterial activity against methicillin-sensitive Staphylococcus epidermidis 09-3 after 18 to 24 hrs by NCCLS M100-S11 two fold serial dilution method; assay type: functional
# How it was run: (§1)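 Two-fold serial dilution in agar medium. MIC read as the lowest concentration giving complete inhibition of bacterial growth after incubation at 35 °C for 18–24 h.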
# [6] = tested on: Escherichia coli; experiment: Antibacterial activity against Escherichia coli ATCC 25922 after 18 to 24 hrs by NCCLS M100-S11 two fold serial dilution method; assay type: functional; conditions: ATCC25922
# [7] = tested on: Staphylococcus aureus; experiment: Antibacterial activity against methicillin-sensitive Staphylococcus aureus 08-1 after 18 to 24 hrs by NCCLS M100-S11 two fold serial dilution method; assay type: functional
# [8] = tested on: Staphylococcus epidermidis; experiment: Antibacterial activity against methicillin-sensitive Staphylococcus epidermidis 09-6 after 18 to 24 hrs by NCCLS M100-S11 two fold serial dilution method; assay type: functional; how it was run: as §1
# [9] = tested on: Escherichia coli; experiment: Antibacterial activity against Escherichia coli 08-22 after 18 to 24 hrs by NCCLS M100-S11 two fold serial dilution method; assay type: functional
# [10] = tested on: Pseudomonas aeruginosa; experiment: Antibacterial activity against Pseudomonas aeruginosa ATCC 27853 after 18 to 24 hrs by NCCLS M100-S11 two fold serial dilution method; assay type: functional
# [11] = tested on: Streptococcus pneumoniae; experiment: Antibacterial activity against Streptococcus pneumoniae 08-4 after 18 to 24 hrs by NCCLS M100-S11 two fold serial dilution method; assay type: functional
# [12] = tested on: Pseudomonas aeruginosa; experiment: Antibacterial activity against Pseudomonas aeruginosa 09-32 after 18 to 24 hrs by NCCLS M100-S11 two fold serial dilution method; assay type: functional
# [13] = tested on: Staphylococcus aureus; experiment: Antibacterial activity against Staphylococcus aureus ATCC 25923 after 18 to 24 hrs by NCCLS M100-S11 two fold serial dilution method; assay type: functional; conditions: ATCC25923
# [14] = tested on: Pseudomonas aeruginosa; experiment: Antibacterial activity against Pseudomonas aeruginosa 09-34 after 18 to 24 hrs by NCCLS M100-S11 two fold serial dilution method; assay type: functional
# [15] = tested on: Pseudomonas aeruginosa; experiment: Antibacterial activity against Pseudomonas aeruginosa 09-33 after 18 to 24 hrs by NCCLS M100-S11 two fold serial dilution method; assay type: functional
# [16] = tested on: Enterococcus faecalis; experiment: Antibacterial activity against Enterococcus faecalis 08-12 after 18 to 24 hrs by NCCLS M100-S11 two fold serial dilution method; assay type: functional
# [17] = tested on: Staphylococcus aureus; experiment: Antibacterial activity against methicillin-resistant Staphylococcus aureus 08-1 after 18 to 24 hrs by NCCLS M100-S11 two fold serial dilution method; assay type: functional; how it was run: as §1
# [18] = tested on: Staphylococcus epidermidis; experiment: Antibacterial activity against methicillin-resistant Staphylococcus epidermidis 09-4 after 18 to 24 hrs by NCCLS M100-S11 two fold serial dilution method; assay type: functional; how it was run: as §1
# [19] = tested on: Klebsiella pneumoniae; experiment: Antibacterial activity against Klebsiella pneumoniae 09-23 after 18 to 24 hrs by NCCLS M100-S11 two fold serial dilution method; assay type: functional
# [20] = tested on: Enterococcus faecium; experiment: Antibacterial activity against Enterococcus faecium 08-7 after 18 to 24 hrs by NCCLS M100-S11 two fold serial dilution method; assay type: functional
# [21] = Cytotoxicity against african green monkey Vero cells after 72 hrs by MTT assay; assay type: cell-based; conditions: chlorocebus sabaeus
# How it was run: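 Vero cells were kept in Minimum Essential Medium with Earle's salts plus 10% fetal bovine serum at 37 °C under 5% CO₂. Cells were seeded at 1 × 10⁴ per well and allowed to recover 24 h. Medium was then replaced with assay medium containing compound or no drug, and cells were exposed for 72 h. CC₅₀ is the 50% cellular cytotoxic concentration.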
# [22] = tested on: Klebsiella pneumoniae; experiment: Antibacterial activity against Klebsiella pneumoniae 09-22 after 18 to 24 hrs by NCCLS M100-S11 two fold serial dilution method; assay type: functional
# [23] = tested on: Pseudomonas aeruginosa; experiment: Ratio of levofloxacin MIC to compound MIC for Pseudomonas aeruginosa 09-33; assay type: functional
# [24] = tested on: Pseudomonas aeruginosa; experiment: Ratio of levofloxacin MIC to compound MIC for Pseudomonas aeruginosa 09-32; assay type: functional
# [25] = tested on: Pseudomonas aeruginosa; experiment: Ratio of levofloxacin MIC to compound MIC for Pseudomonas aeruginosa 09-34; assay type: functional
# [26] = tested on: Pseudomonas aeruginosa; experiment: Ratio of levofloxacin MIC to compound MIC for Pseudomonas aeruginosa ATCC 27853; assay type: functional
Compound,MIC [1],MIC [2],MIC [3],MIC [4],MIC [5],MIC [6],MIC [7],MIC [8],MIC [9],MIC [10],MIC [11],MIC [12],MIC [13],MIC [14],MIC [15],MIC [16],MIC [17],MIC [18],MIC [19],MIC [20],also measured
CO/N=C(\C)CCN1CCN(c2c(F)cc3c(=O)c(C(=O)O)cn(C4CC4)c3c2OC)CC1C (centres undefined),> 128 µg/mL,> 128 µg/mL,> 128 µg/mL,> 128 µg/mL,0.5 µg/mL,128 µg/mL,2 µg/mL,1 µg/mL,> 128 µg/mL,128 µg/mL,> 128 µg/mL,128 µg/mL,0.5 µg/mL,> 128 µg/mL,> 128 µg/mL,> 128 µg/mL,> 128 µg/mL,2 µg/mL,> 128 µg/mL,> 128 µg/mL,CC50 at 72 h [21]: 157 µg/mL; MIC [22]: > 128 µg/mL
CCO/N=C(\C)CCN1CCN(c2c(F)cc3c(=O)c(C(=O)O)cn(C4CC4)c3c2OC)CC1C (centres undefined),128 µg/mL,> 128 µg/mL,> 128 µg/mL,> 128 µg/mL,0.5 µg/mL,> 128 µg/mL,128 µg/mL,0.5 µg/mL,> 128 µg/mL,> 128 µg/mL,> 128 µg/mL,128 µg/mL,64 µg/mL,> 128 µg/mL,> 128 µg/mL,> 128 µg/mL,16 µg/mL,0.5 µg/mL,> 128 µg/mL,> 128 µg/mL,CC50 at 72 h [21]: 88.4 µg/mL; MIC [22]: 128 µg/mL
COc1c(N2CCN(CC/C(C)=N/NC(N)=O)C(C)C2)c(F)cc2c(=O)c(C(=O)O)cn(C3CC3)c12 (centres undefined),8 µg/mL,8 µg/mL,8 µg/mL,8 µg/mL,0.25 µg/mL,2 µg/mL,1 µg/mL,0.25 µg/mL,4 µg/mL,4 µg/mL,2 µg/mL,0.25 µg/mL,0.5 µg/mL,2 µg/mL,16 µg/mL,8 µg/mL,2 µg/mL,1 µg/mL,2 µg/mL,8 µg/mL,CC50 at 72 h [21]: 31.2 µg/mL; MIC [22]: 1 µg/mL
COc1c(N2CCN(CC/C(C)=N/Nc3ccccc3)C(C)C2)c(F)cc2c(=O)c(C(=O)O)cn(C3CC3)c12 (centres undefined),0.5 µg/mL,0.5 µg/mL,0.5 µg/mL,1 µg/mL,0.06 µg/mL,0.25 µg/mL,0.125 µg/mL,0.25 µg/mL,1 µg/mL,0.5 µg/mL,0.25 µg/mL,0.5 µg/mL,0.06 µg/mL,0.25 µg/mL,0.5 µg/mL,1 µg/mL,0.25 µg/mL,0.06 µg/mL,1 µg/mL,0.5 µg/mL,Ratio [23]: 2; Ratio [24]: 2; Ratio [25]: 2; Ratio [26]: 2; CC50 at 72 h [21]: 62.5 µg/mL; MIC [22]: 0.5 µg/mL
COc1c(N2CCN(O)C(C)C2)c(F)cc2c(=O)c(C(=O)O)cn(C3CC3)c12 (centres undefined),16 µg/mL,16 µg/mL,16 µg/mL,16 µg/mL,0.25 µg/mL,4 µg/mL,0.25 µg/mL,0.25 µg/mL,16 µg/mL,4 µg/mL,2 µg/mL,2 µg/mL,0.125 µg/mL,4 µg/mL,32 µg/mL,16 µg/mL,0.25 µg/mL,0.25 µg/mL,16 µg/mL,16 µg/mL,CC50 at 72 h [21]: 19.7 µg/mL; MIC [22]: 2 µg/mL
